Assay outcomes deposited in PubChem by several laboratories.
Rows were chosen to be rich in hits. Some 4.7% of all compounds tested hit in one or more screens of this group.
VIM-2 inh – blocks Pseudomonas aeruginosa VIM-2 metallo-beta-lactamase | AID 1527 | 0.89% of 290,000 active | purified VIM-2, nitrocefin hydrolysis, epi-absorbance fluorescence | inhibition, % at 5.6 µM;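 active = inhibition above the mean of all tested compounds plus 3 SD, cutoff set per screening run, cut at about 7.5% in these data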;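 also: red hydrolysis product quenches plate fluorescence so inhibitors raise well fluorescence; 0% = enzyme with DMSO and 100% = DMSO without enzyme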
IMP-1 inh – inhibitors of Pseudomonas aeruginosa IMP-1 metallo-beta-lactamase; inhibition, % at 5.6 µM; 0.45% of 290,000 active; purified IMP-1, nitrocefin hydrolysis, epi-absorbance fluorescence;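 active = inhibition above the mean plus 3 SD of all compounds in the same screening run, cut at about 4.5% in these data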;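 also: 0% = IMP-1 with DMSO and 100% = DMSO wells lacking enzyme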
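System: purified IMP-1 / Input: IMP-1 dispensed at 0.2 nM / Medium: 50 mM HEPES pH 7.1, 50 µM ZnSO4, 0.05% Brij 35 / Timing: 15 min enzyme–compound preincubation, then 25 min nitrocefin reaction, 25 °C / Technique: plate fluorescence quenching by hydrolysis product, ex 480/em 530 nm / Repeats: singlicate testing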
Mdm2-MdmX inh – human Mdm2/MdmX binding inhibition; O15151+Q00987; SaOS-2 split-luciferase Mdm2/MdmX complementation, luminescence; inhibition, % at 8 µM; 3% of 330,000 active; AID 485346;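 active = inhibition of at least 50% at 8 µM in the primary screen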
Target sequence (O15151 whole entry, looked up): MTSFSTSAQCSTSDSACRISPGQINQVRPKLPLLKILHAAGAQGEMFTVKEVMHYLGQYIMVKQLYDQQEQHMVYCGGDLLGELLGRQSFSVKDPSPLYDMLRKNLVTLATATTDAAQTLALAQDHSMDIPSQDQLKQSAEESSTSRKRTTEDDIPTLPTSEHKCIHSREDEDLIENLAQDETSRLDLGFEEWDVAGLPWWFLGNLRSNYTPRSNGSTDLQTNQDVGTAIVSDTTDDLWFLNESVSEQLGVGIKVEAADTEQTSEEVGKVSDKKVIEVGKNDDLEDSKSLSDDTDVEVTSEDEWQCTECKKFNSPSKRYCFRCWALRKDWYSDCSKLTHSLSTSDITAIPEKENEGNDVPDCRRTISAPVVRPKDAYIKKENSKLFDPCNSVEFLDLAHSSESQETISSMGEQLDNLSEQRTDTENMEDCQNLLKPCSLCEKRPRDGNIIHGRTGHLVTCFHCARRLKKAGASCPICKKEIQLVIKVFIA
Target sequence (Q00987 whole entry, looked up): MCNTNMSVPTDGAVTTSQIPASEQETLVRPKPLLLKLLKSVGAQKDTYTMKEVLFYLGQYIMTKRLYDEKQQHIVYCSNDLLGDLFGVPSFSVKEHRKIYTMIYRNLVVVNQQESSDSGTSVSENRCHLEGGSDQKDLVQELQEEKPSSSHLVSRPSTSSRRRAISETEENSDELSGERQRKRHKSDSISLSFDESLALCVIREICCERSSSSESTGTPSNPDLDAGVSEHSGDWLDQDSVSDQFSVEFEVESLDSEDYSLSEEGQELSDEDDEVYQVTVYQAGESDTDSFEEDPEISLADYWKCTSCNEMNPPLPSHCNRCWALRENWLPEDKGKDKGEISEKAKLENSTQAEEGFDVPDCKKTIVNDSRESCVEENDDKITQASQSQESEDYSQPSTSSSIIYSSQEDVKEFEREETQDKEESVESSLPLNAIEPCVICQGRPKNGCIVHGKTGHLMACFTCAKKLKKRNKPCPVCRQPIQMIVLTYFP
697 NFkB inh – inhibitors of the PMA/ionomycin-induced NF-kB reporter in 697 B cells; 697 B-cell NF-kB luciferase reporter, 16 h; inhibition, % at 4 µM; 0.33% of 330,000 active; in the data active = inhibition above about 35%
aSyn 5UTR inh – MLPCN primary screen, SNCA 5' untranslated region; alpha-synuclein 5'UTR reporter, inhibitor activity; inhibition, % (tested at 7.5 µM); 0.82% of 300,000 active; AID 1813; in the data active = inhibition above about 60%; inconclusive = no clear call, values can overlap the other calls;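 also: H4 neuroglioblastoma cells stably carrying SNCA 5'UTR luciferase fusion; 0% = DMSO wells and 100% = positive control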
Jurkat NFkB inh – lowers PMA/ionomycin-induced NF-kB signal in Jurkat cells | PMA/ionomycin-induced NF-kB luciferase reporter, luminescence | 0.53% of 330,000 active | AID 435003 | inhibition, % at 4 µM; in the data active = inhibition above about 50%
Mdm2 MdmX conf – human Mdm2/MdmX binding inhibition, confirmed; shares compounds with Mdm2-MdmX inh; luminescent assay; inhibition, % at 8 µM; 55% of 10,000 active; in the data active = inhibition above about 40%
FLuc counter – inhibits full-length luciferase, flagging false Mdm2/MdmX hits; shares compounds with Mdm2-MdmX inh; SaOS-2 full-length luciferase counterscreen, luminescence; inhibition, % at 8 µM; 77% of 6,200 active; AID 504607;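 active = mean inhibition at 8 µM reaching about 37%, which flags the compound as non-specific, limit read from the data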;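 also: p53-null SaOS-2 cells with luciferase driven by a doxycycline-inducible promoter; compound on cells about two nights before reading with doxycycline added after day one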
Numbers without * were called inactive; ? = inconclusive; · = no result given.

SMILES	VIM-2 inh	IMP-1 inh	Mdm2-MdmX inh	697 NFkB inh	aSyn 5UTR inh	Jurkat NFkB inh	Mdm2 MdmX conf	FLuc counter
CC(=O)Nc1c(-c2ccccc2)nc2ccc(Cl)cn12	·	·	13	-5	-14	-9	·	·
C[C@H](CO)N1C[C@H](C)[C@@H](CN(C)C(=O)Nc2ccc(C(F)(F)F)cc2)Oc2ccc(NC(=O)Nc3ccc(C(F)(F)F)cc3)cc2C1=O	·	·	65*	9	·	-3	-21	·
CN(C)CCCNc1ncnc2oc(-c3ccccc3)c(-c3ccccc3)c12	-2	-1	66*	14	-2	38	39	64*
Cc1cc(NC(=O)C2CC(=O)N(c3ccccc3Cl)C2)no1 (configuration not stated)	-3	-3	20	10	6	27	·	·
Cn1c2ccc(Cl)cc2c2nc3ccccc3nc21	-2	-4	-39	-23	-59	-26	·	·
COc1cccc(-c2nc3c(c(SCC(=O)N4CCOCC4)n2)Cc2c(CO)cnc(C)c2O3)c1	4	3	65*	21	8	14	31	71*
CC1(C)Cc2nc3sc4c(NCCO)ncnc4c3cc2CS1	1	3	6	14	-55	-18	·	·
O=c1c2c(-c3ccccc3)csc2nc2n1CCC2	-2	-3	10	16	6	6	·	·
Cc1onc(C(=O)N2CCN(C(c3ccccc3)c3ccccc3)CC2)c1[N+](=O)[O-]	-1	-1	71*	17	0	9	88*	52*
Cc1n[nH]c(=O)c2c(NC(=O)CSc3nn(-c4ccccc4)c(=S)s3)oc(C)c12	·	·	20	4	9	-1	·	·
CC(NC(=O)c1ccco1)C(=O)N(C)Cc1ccc(C(F)(F)F)cc1 (configuration not stated)	-2	-2	15	3	1	22	·	·
Cc1ccc(NC(=O)Cn2ncc(Cl)c(Cl)c2=O)cc1S(=O)(=O)N1CCCCC1	·	·	100*	-31	·	8	85*	54*
CCNc1cc(N2CCCC2)ccc1[N+](=O)[O-]	5	-5	51*	-54	-18	0	9	·
COc1cccc(NC(=O)CN(C)C(=O)c2cc(-c3ccc(F)cc3)nc3ccccc23)c1	·	·	62*	3	18	-5	34	·
COc1ccc(CCn2c(=N)c(C(=O)NC3CCCC3)cc3c(=O)n4ccccc4nc32)cc1	3	-2	52*	1	14	1	0	·
COc1cc(C(N)=O)cc(Br)c1OC	-2	-5	59*	5	-18	-5	2	·
O=[N+]([O-])c1ccc(Oc2cccc(Br)c2)c2ccncc12	-3	2	58*	1	14	-2	18	·
Cc1csc2nc(O)c(C(=O)NC3CCCCC3)c(=O)n12	·	·	63*	5	17	12	66*	35
O=S(=O)(c1ccccc1)N1CCN(c2ncnc3scc(-c4ccccc4)c23)CC1	-1	-2	13	1	22	-4	·	·
O=C(COC(=O)c1nc(Cl)c(Cl)c(Cl)c1Cl)NCc1ccccc1	·	·	54*	5	·	5	32	·
CSc1ccc(Cl)c(C(=O)N(C)CC(=O)Nc2ccc(N3CCOCC3)cc2)c1	·	·	-13	14	-4	1	·	·
CC(=O)Nc1ccc(CN2CCN(CCc3ccccc3)C(CCO)C2)cc1 (configuration not stated)	-3	-1	-14	-2	-9	11	·	·
CC1=CC(=O)C(C(C)C)=C/C1=N\OC(=O)c1cccc2nc(C)oc12	-1	-2	53*	-5	-31	0	20	·
C=CCCc1ccc(C#N)c(SCc2c(C(=O)OCC)c3cc(OC(C)=O)c(Br)cc3n2C)n1	-2	-4	66*	-7	-4	18	89*	21
COc1cc2cc(C)c3nnc(SCC(=O)Nc4cc(C)on4)n3c2cc1OC	1	-1	5	25	14	6	·	·
SMILES	VIM-2 inh	IMP-1 inh	Mdm2-MdmX inh	697 NFkB inh	aSyn 5UTR inh	Jurkat NFkB inh	Mdm2 MdmX conf	FLuc counter
Cc1ccccc1C(=O)O/N=C(\N)c1ccc([N+](=O)[O-])cc1	1	1	35	-80	-127	-60	·	·
S=C(NCc1cccs1)Nc1cc(Cl)cc(Cl)c1	-3	-1	61*	1	8	6	19	·
COc1ccc(C2=NS(=O)(=O)N(C)C(C(=O)N(C)Cc3ccccc3)=C2)cc1OC	-2	-4	-7	11	14	16	·	·
COc1ccccc1-n1c(SCC(=O)Nc2ccc(Br)cc2)nc(O)cc1=O	-1	-2	3	17	-7	-2	·	·
Cc1ccsc1/C=N/NC(=O)Cc1ccc(Cl)cc1	-2	-4	-9	-5	-9	2	·	·
O=C(/C=C/c1cccs1)N1CCC2(CC1)Oc1ccc(Cl)cc1C(=O)C21CC(c2cccnc2)=NO1 (configuration not stated)	·	·	67*	19	4	17	27	·
CCCC(C(=O)NC1CCCC1)N(CC1CCCO1)C(=O)CNS(=O)(=O)c1ccc(F)cc1 (configuration not stated)	-1	-1	4	-3	1	-2	·	·
COc1ccc2cc(CN(CC3CCCO3)C(=O)Nc3ccccc3OC)c(=O)[nH]c2c1 (configuration not stated)	0	-3	59*	-11	66*	49	53*	63*
COC(=O)NC(=C(Cl)Cl)S(=O)(=O)c1ccccc1	-1	-5	55*	-46	·	31	15	·
C=C(C(=O)Oc1ccccc1C(C)(C)C)c1ccccc1	·	·	96*	-1	·	3	49*	34
O=C(O)c1ccc(N=Cc2c(O)ccc3oc4c(c23)CCCC4)cc1	-3	-2	41	21	22	4	·	·
Cc1nc(NC(=O)CSc2nc3cccnc3n2Cc2ccccc2)sc1C	-1	-4	78*	-40	22	-24	20	·
